Test results as given in ChEMBL document CHEMBL4130550, “Antiproliferative Dimeric Aporphinoid Alkaloids from the Roots of Thalictrum cultratum” (J Nat Prod, 2017).

Key:
HL-60 [1] = assay: Antiproliferative activity against human HL60 cells after 72 hrs by tryphan blue staining based hematocytometric method; assay type: functional, cell-based; conditions: HL-60, 72 h
Method in brief: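 HL-60 (ATCC) in RPMI-1640 with 10% heat-inactivated FBS, 1 mM glutamine and penicillin/streptomycin, 37 °C, 5% CO2. Cells at 4.5 × 10^4 cells/mL are exposed to a concentration gradient (DMSO stock diluted in absolute EtOH) for 72 h. Trypan blue is added and total cells are counted on a hematocytometer. IC50 is the mean of three parallel experiments. Negative reference is 0.1% DMSO.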

PC-3 [2] = assay: Antiproliferative activity against human PC3 cells by MTT assay; assay type: functional, cell-based
Method in brief: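 PC-3 (ATCC) in supplemented RPMI-1640 with 10% FBS at 37 °C, 5% CO2. Log-phase cells get graded concentrations in triplicate. MTT (5 mg/mL solution) is added for a further 4 h, then dissolved in DMSO and read at 490 nm. IC50 is from the average of three parallel experiments. Negative reference is 0.1% DMSO.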

HL-60 [3] = assay: Potency index, ratio of 5-fluorouracil IC50 to compound IC50 for human HL60 cells; assay type: functional
PC-3 [4] = assay: Potency index, ratio of 5-fluorouracil IC50 to compound IC50 for human PC3 cells; assay type: functional
PC-3 [5] = assay: Potency index, ratio of camptothecin IC50 to compound IC50 for human PC3 cells; assay type: functional

| SMILES | IC50 (HL-60 [1]) [µM] | IC50 (PC-3 [2]) [µM] | Ratio IC50 (HL-60 [3]) | Ratio IC50 (PC-3 [4]) | Ratio IC50 (PC-3 [5]) |
| --- | --- | --- | --- | --- | --- |
| COc1cc2c(cc1OC)C1=Cc3c(cc(OC)c(OC)c3Oc3cc4c(cc3OC)-c3c(OC)c(OC)c(OC)c5c3[C@H](C4)N(C)CC5)CN1CC2 | 1.77 | 11.6 | – | – | – |
| COc1cc2c(cc1OC)-c1cc3c(Oc4cc5c(cc4OC)-c4c(OC)c(OC)c(OC)c6c4[C@H](C5)N(C)CC6)c(OC)c(OC)cc3c(=O)n1CC2 | 10.3 | 3.72 | – | – | – |
| COc1cc2c(c(OC)c1OC)CCN(C)[C@H]2Cc1ccc(Oc2c(OC)c(OC)cc3c2cc2c4c(c(OC)c(OC)c(OC)c43)CCN2C)cc1 | 2.12 | 6.01 | – | – | – |
| COc1cc2c(c(Oc3ccc(C[C@H]4c5cc(OC)c(OC)c(OC)c5CC[N@@+]4(C)[O-])cc3)c1OC)C[C@H]1c3c(c(OC)c(OC)c(OC)c3-2)CCN1C | 5.05 | 13.4 | – | – | – |
| COc1cc2c(cc1OC)[C@H](Cc1ccc(Oc3c4c(cc(OC)c3OC)-c3c(OC)c(OC)c(OC)c5c3[C@H](C4)N(C)CC5)cc1)N(C)CC2 [THALIFABERINE] | 1.58 | 7.27 | – | – | – |
| COc1cc2c(c(O)c1OC)CC[N@@+](C)([O-])[C@H]2Cc1ccc(Oc2c3c(cc(OC)c2OC)-c2c(OC)c(OC)c(OC)c4c2[C@H](C3)N(C)CC4)cc1 | 4.57 | 18.7 | – | – | – |
| COc1cc2c(c(O)c1OC)CCN(C)[C@H]2Cc1ccc(Oc2c3c(cc(OC)c2OC)-c2c(OC)c(OC)c(OC)c4c2[C@H](C3)N(C)CC4)cc1 | 1.01 | 2.47 | 2 | 9 | 3 |
| COc1cc2c(cc1OC)[C@H](Cc1ccc(Oc3c(OC)c(OC)cc4c3cc3c5c(cc(OC)c(OC)c54)CCN3C)cc1)N(C)CC2 | 4.09 | 7.86 | – | – | – |
| COc1cc2c(cc1OC)[C@H](Cc1ccc(Oc3c(OC)c(OC)cc4c3cc3c5c(c(OC)c(OC)c(OC)c54)CCN3C)cc1)N(C)CC2 | 2.41 | 2.56 | – | – | – |
| O=c1[nH]cc(F)c(=O)[nH]1 [FLUOROURACIL] | – | 22 | – | – | – |
| COc1cc2c(c(Oc3ccc(C[C@H]4c5cc(OC)c(OC)c(OC)c5CCN4C)cc3)c1OC)C[C@H]1c3c(c(OC)c(OC)c(OC)c3-2)CCN1C | 1.16 | 6.05 | – | – | – |
| COc1cc2c(c(Oc3ccc(C[C@H]4c5cc(OC)c(OC)c(OC)c5CC[N@+]4(C)[O-])cc3)c1OC)C[C@H]1c3c(c(OC)c(OC)c(OC)c3-2)CCN1C | 4.21 | 8.35 | – | – | – |
| COc1cc2c(c(O)c1OC)CCN(C)[C@H]2Cc1ccc(Oc2c3c(cc(OC)c2OC)-c2c(OC)c(OC)cc4c2[C@H](C3)N(C)CC4)cc1 | 2.1 | 5.85 | – | – | – |
| CC[C@@]1(O)C(=O)OCc2c1cc1n(c2=O)Cc2cc3ccccc3nc2-1 [CAMPTOTHECIN] | 0.92 | 6.96 | – | – | – |
| COc1cc2c(cc1OC)[C@H](Cc1ccc(Oc3c4c(cc(OC)c3OC)-c3c(OC)c(OC)cc5c3[C@H](C4)N(C)CC5)cc1)N(C)CC2 | 1.44 | 2.72 | – | – | – |
| COc1cc2c(c3c1OCO3)CCN(C)[C@H]2Cc1ccc(Oc2c(OC)c(OC)cc3c2cc2c4c(c(OC)c(OC)c(OC)c43)CCN2C)cc1 | 1.77 | 3.29 | – | – | – |
| COc1cc2c(c(O)c1OC)CCN(C)[C@H]2Cc1ccc(Oc2c(OC)c(OC)cc3c2cc2c4c(c(OC)c(OC)c(OC)c43)CCN2C)cc1 | 4.28 | 7.1 | – | – | – |
| COc1cc2c(c(O)c1OC)CC[N@+](C)([O-])[C@H]2Cc1ccc(Oc2c3c(cc(OC)c2OC)-c2c(OC)c(OC)c(OC)c4c2[C@H](C3)N(C)CC4)cc1 | 2.86 | 12.7 | – | – | – |
